According to ChEMBL document CHEMBL3585281, “Antibacterial Labdane Diterpenoids from Vitex vestita” (2015):
≈ marks a conversion by molar mass, not a printed value.

How the values were obtained:
Format in all cases: functional
Enterococcus faecium [1] = assay: Antibacterial activity against Enterococcus faecium N507 after 18 hrs by agar dilution method; details: N507, 18 h
Summary of the method: (§1)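 Agar-dilution MIC against Gram-positive strains. Compounds in DMSO, geometric dilutions giving final 100−0.75 mg/L in Mueller Hinton agar. Strains grown 18 h at 37 °C in trypticase soy broth, diluted in sterile water, spotted by Steers inoculator (about 1000 UFC/spot). Plates incubated 18 h at 37 °C; DMSO blank; ofloxacin positive control. MIC = lowest concentration with no visible growth.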

Bacillus cereus [2] = assay: Antibacterial activity against Bacillus cereus N190 after 18 hrs by agar dilution method; details: N190, 18 h; summary of the method: as §1
Bacillus spizizenii = assay: Antibacterial activity against Bacillus subtilis ATCC 6633 after 18 hrs by agar dilution method; details: ATCC 6633, 18 h; summary of the method: as §1
Mammaliicoccus sciuri = assay: Antibacterial activity against Staphylococcus sciuri N993 after 18 hrs by agar dilution method; details: N993, 18 h; summary of the method: as §1
Staphylococcus aureus [3] = assay: Antibacterial activity against Staphylococcus aureus ATCC 9144 oxford after 18 hrs by agar dilution method; summary of the method: as §1
Streptococcus agalactiae = assay: Antibacterial activity against Streptococcus agalactiae CIP 103227 after 18 hrs by agar dilution method; details: ATCC 13813, 18 h; summary of the method: as §1
Enterococcus durans = assay: Antibacterial activity against Enterococcus durans CIP 104999 after 18 hrs by agar dilution method; details: CIP 104999, 18 h; summary of the method: as §1
[4] = system: Staphylococcus lugdunensis; assay: Antibacterial activity against Staphylococcus lugdunensis ATCC 43809 after 18 hrs by agar dilution method; details: ATCC 43809, 18 h; summary of the method: as §1
Enterococcus faecium [5] = assay: Antibacterial activity against Enterococcus faecium N490 after 18 hrs by agar dilution method; details: N490, 18 h; summary of the method: as §1
HCT-116 [6] = assay: Cytotoxicity against human HCT116 cells assessed as growth inhibition at 10^-6 M after 72 hrs by MTS assay relative to control; details: HCT-116, 72 h, read-out: GI
Summary of the method: (§2)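 Cells from ATCC; HCT-116 grown in RPMI 1640 and MRC5 in DMEM, each with 10% FCS and 1% glutamine, 37 °C, 5% CO2. Seeded at 2.5 × 10^3 cells/well, cultured 24 h, then exposed to compounds at 1 and 10 μM final for 72 h. MTS read-out, absorbance 490 nm; percent index from treated/control OD490 × 100, three experiments.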

[7] = system: Staphylococcus haemolyticus; assay: Antibacterial activity against Staphylococcus haemolyticus CIP 8156 after 18 hrs by agar dilution method; details: CIP 8156, 18 h; summary of the method: as §1
Enterococcus faecalis [8] = assay: Antibacterial activity against Enterococcus faecalis CIP 103214 after 18 hrs by agar dilution method; details: CIP 103214, 18 h; summary of the method: as §1
Enterococcus faecalis [9] = assay: Antibacterial activity against Enterococcus faecalis N520 after 18 hrs by agar dilution method; details: N520, 18 h; summary of the method: as §1
Staphylococcus aureus [10] = assay: Antibacterial activity against Staphylococcus aureus CIP 53154 after 18 hrs by agar dilution method; details: CIP 53154, 18 h; summary of the method: as §1
Enterococcus faecalis [11] = assay: Antibacterial activity against Enterococcus faecalis CIP 104676 after 18 hrs by agar dilution method; details: CIP 104676, 18 h; summary of the method: as §1
Listeria monocytogenes [12] = assay: Antibacterial activity against Listeria monocytogenes N836 after 18 hrs by agar dilution method; details: N836, 18 h; summary of the method: as §1
HCT-116 [13] = assay: Cytotoxicity against human HCT116 cells assessed as growth inhibition at 10^-5 M after 72 hrs by MTS assay relative to control; details: HCT-116, 72 h, read-out: GI; summary of the method: as §2
Enterococcus faecium [14] = assay: Antibacterial activity against Enterococcus faecium CIP 103014 after 18 hrs by agar dilution method; details: CIP 103014, 18 h; summary of the method: as §1
Bacillus cereus [15] = assay: Antibacterial activity against Bacillus cereus CIP 6624 after 18 hrs by agar dilution method; details: CIP 6624, 18 h; summary of the method: as §1
Listeria monocytogenes [16] = assay: Antibacterial activity against Listeria monocytogenes N851 after 18 hrs by agar dilution method; details: N851, 18 h; summary of the method: as §1
Enterococcus avium = assay: Antibacterial activity against Enterococcus avium CIP 104053 after 18 hrs by agar dilution method; details: CIP 104053, 18 h; summary of the method: as §1
[17] = system: Staphylococcus epidermidis; assay: Antibacterial activity against Staphylococcus epidermidis CIP 53124 after 18 hrs by agar dilution method; details: CIP 53124, 18 h; summary of the method: as §1
Enterococcus gallinarum [18] = assay: Antibacterial activity against Enterococcus gallinarum CIP 105985 after 18 hrs by agar dilution method; details: CIP 105985, 18 h; summary of the method: as §1
Enterococcus faecalis [19] = assay: Antibacterial activity against Enterococcus faecalis N518 after 18 hrs by agar dilution method; details: N518, 18 h; summary of the method: as §1
Enterococcus faecium [20] = assay: Antibacterial activity against Enterococcus faecium N733 after 18 hrs by agar dilution method; details: N733, 18 h; summary of the method: as §1
Staphylococcus aureus [21] = assay: Antibacterial activity against Staphylococcus aureus CIP 7625 after 18 hrs by agar dilution method; details: CIP 7625, 18 h; summary of the method: as §1
Enterococcus hirae = assay: Antibacterial activity against Enterococcus hirae CIP 5855 after 18 hrs by agar dilution method; details: CIP 5855, 18 h; summary of the method: as §1
Enterococcus gallinarum [22] = assay: Antibacterial activity against Enterococcus gallinarum N492 after 18 hrs by agar dilution method; details: N492, 18 h; summary of the method: as §1
MRC5 [23] = assay: Cytotoxicity against human MRC5 cells assessed as growth inhibition at 10^-5 M after 72 hrs by MTS assay relative to control; details: MRC5, 72 h, read-out: GI; summary of the method: as §2
Enterococcus faecium [24] = assay: Antibacterial activity against Enterococcus faecium CIP 107387 after 18 hrs by agar dilution method; details: CIP 107387, 18 h; summary of the method: as §1
[25] = system: Enterococcus casseliflavus; assay: Antibacterial activity against Enterococcus casseliflavus CIP 103018 after 18 hrs by agar dilution method; details: CIP 103018, 18 h; summary of the method: as §1
Enterococcus faecalis [26] = assay: Antibacterial activity against Enterococcus faecalis N491 after 18 hrs by agar dilution method; details: N491, 18 h; summary of the method: as §1
Listeria monocytogenes [27] = assay: Antibacterial activity against Listeria monocytogenes CIP 103575 after 18 hrs by agar dilution method; details: CIP 103575, 18 h; summary of the method: as §1
Listeria innocua = assay: Antibacterial activity against Listeria innocua E044 after 18 hrs by agar dilution method; details: E044, 18 h; summary of the method: as §1
Enterococcus faecium [28] = assay: Antibacterial activity against Enterococcus faecium N823 after 18 hrs by agar dilution method; details: N823, 18 h; summary of the method: as §1
Staphylococcus aureus [29] = assay: Antibacterial activity against Staphylococcus aureus CIP 53156 after 18 hrs by agar dilution method; details: CIP 53156, 18 h; summary of the method: as §1
Staphylococcus aureus [30] = assay: Antibacterial activity against Staphylococcus aureus CIP 5710 after 18 hrs by agar dilution method; details: CIP 5710, 18 h; summary of the method: as §1
Bacillus cereus [31] = assay: Antibacterial activity against Bacillus cereus N349 after 18 hrs by agar dilution method; details: N349, 18 h; summary of the method: as §1
Listeria monocytogenes [32] = assay: Antibacterial activity against Listeria monocytogenes N783 after 18 hrs by agar dilution method; details: N783, 18 h; summary of the method: as §1
Staphylococcus aureus [33] = assay: Antibacterial activity against Staphylococcus aureus ATCC 25923 after 18 hrs by agar dilution method; details: ATCC 25923, 18 h; summary of the method: as §1
[34] = system: Staphylococcus saprophyticus; assay: Antibacterial activity against Staphylococcus saprophyticus E260 after 18 hrs by agar dilution method; details: E260, 18 h; summary of the method: as §1
[35] = system: Staphylococcus saprophyticus; assay: Antibacterial activity against Staphylococcus saprophyticus CIP 76125 after 18 hrs by agar dilution method; details: CIP 76125, 18 h; summary of the method: as §1
Corynebacterium striatum = assay: Antibacterial activity against Corynebacterium striatum N840 after 18 hrs by agar dilution method; details: N840, 18 h; summary of the method: as §1
[36] = system: Staphylococcus intermedius; assay: Antibacterial activity against Staphylococcus intermedius N987 after 18 hrs by agar dilution method; details: N987, 18 h; summary of the method: as §1
Enterococcus gallinarum [37] = assay: Antibacterial activity against Enterococcus gallinarum N489 after 18 hrs by agar dilution method; details: N489, 18 h; summary of the method: as §1
Staphylococcus aureus [38] = assay: Antibacterial activity against Staphylococcus aureus CRBIP 2121 after 18 hrs by agar dilution method; details: CRBIP 2121, 18 h; summary of the method: as §1
Staphylococcus aureus [39] = assay: Antibacterial activity against Staphylococcus aureus CIP 483 after 18 hrs by agar dilution method; details: CIP 483, 18 h; summary of the method: as §1
Bacillus cereus [40] = assay: Antibacterial activity against Bacillus cereus N258 after 18 hrs by agar dilution method; details: N258, 18 h; summary of the method: as §1
[41] = system: Enterococcus casseliflavus; assay: Antibacterial activity against Enterococcus casseliflavus N487 after 18 hrs by agar dilution method; details: N487, 18 h; summary of the method: as §1
MRC5 [42] = assay: Cytotoxicity against human MRC5 cells assessed as growth inhibition at 10^-6 M after 72 hrs by MTS assay relative to control; details: MRC5, 72 h, read-out: GI; summary of the method: as §2

MIC (Enterococcus faecium [1]): > 79 µM
MIC (Bacillus cereus [2]): 25 µM (≈ 7.96 µg/mL)
MIC (Bacillus spizizenii): 25 µM (≈ 7.96 µg/mL)
MIC (Mammaliicoccus sciuri): > 79 µM
MIC (Staphylococcus aureus [3]): 50 µM (≈ 15.9 µg/mL)
MIC (Streptococcus agalactiae): 50 µM (≈ 15.9 µg/mL)
MIC (Enterococcus durans): 50 µM (≈ 15.9 µg/mL)
MIC [4]: 79 µM (≈ 25.2 µg/mL)
MIC (Enterococcus faecium [5]): 50 µM (≈ 15.9 µg/mL)
MIC (Enterococcus faecalis [8]): > 79 µM
MIC (Enterococcus faecalis [9]): > 79 µM
MIC (Staphylococcus aureus [10]): 50 µM (≈ 15.9 µg/mL)
MIC (Enterococcus faecalis [11]): > 79 µM
MIC (Listeria monocytogenes [12]): 50 µM (≈ 15.9 µg/mL)
MIC (Enterococcus faecium [14]): > 79 µM
MIC (Bacillus cereus [15]): 50 µM (≈ 15.9 µg/mL)
MIC (Listeria monocytogenes [16]): 50 µM (≈ 15.9 µg/mL)
MIC (Enterococcus avium): > 79 µM
MIC [17]: 50 µM (≈ 15.9 µg/mL)
MIC (Enterococcus gallinarum [18]): > 79 µM
MIC (Enterococcus faecalis [19]): > 79 µM
MIC (Enterococcus faecium [20]): > 79 µM
MIC (Staphylococcus aureus [21]): > 79 µM
MIC (Enterococcus hirae): > 79 µM
MIC (Enterococcus gallinarum [22]): > 79 µM
MIC (Enterococcus faecium [24]): > 79 µM
MIC [25]: > 79 µM
MIC (Enterococcus faecalis [26]): > 79 µM
MIC (Listeria monocytogenes [27]): > 79 µM
MIC (Listeria innocua): 50 µM (≈ 15.9 µg/mL)
MIC (Enterococcus faecium [28]): > 79 µM
MIC (Staphylococcus aureus [29]): 50 µM (≈ 15.9 µg/mL)
MIC (Staphylococcus aureus [30]): > 79 µM
MIC (Bacillus cereus [31]): 25 µM (≈ 7.96 µg/mL)
MIC (Listeria monocytogenes [32]): 50 µM (≈ 15.9 µg/mL)
MIC (Staphylococcus aureus [33]): > 79 µM
MIC [34]: > 79 µM
MIC [35]: > 79 µM
MIC (Corynebacterium striatum): 50 µM (≈ 15.9 µg/mL)
MIC [36]: 50 µM (≈ 15.9 µg/mL)
MIC (Enterococcus gallinarum [37]): 50 µM (≈ 15.9 µg/mL)
MIC (Staphylococcus aureus [38]): 50 µM (≈ 15.9 µg/mL)
MIC (Staphylococcus aureus [39]): > 79 µM
MIC (Bacillus cereus [40]): 25 µM (≈ 7.96 µg/mL)
MIC [41]: > 79 µM
SMILES: C=C1CC[C@H]2C(C)(C)CCC[C@]2(C)[C@H]1C[C@H](O)C1=CCOC1=O
inhibition of growth at 1 µM (HCT-116 [6]): 0%
MIC [7]: > 79 µM
inhibition of growth at 10 µM (HCT-116 [13]): 69%
inhibition of growth at 10 µM (MRC5 [23]): 71%
inhibition of growth at 1 µM (MRC5 [42]): 0%
